Assay results reported in ChEMBL document CHEMBL4270646, “Novel antimalarial chloroquine- and primaquine-quinoxaline 1,4-di-N-oxide hybrids: Design, synthesis, Plasmodium life cycle stage profile, and preliminary toxicity studies” (Eur J Med Chem, 2018).

Assays:
Mus musculus [1] = assay: Induction of alanine transferase level in BALB/c mouse at 300 to 500 mg/kg, po administered as single dose measured at day 14 (reference value: 34 to 78 U/L); type: organism-based; details: in vivo
Summary of the method: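 BALB/c female mice (6-8 weeks, 20-23 g), groups of three, given one oral dose of 300 or 500 mg/kg; DMSO 100% vehicle for controls. Observed 4 h after dosing, then daily for 14 days. Euthanized on day 14 or on signs of suffering. Blood biochemistry, including alanine transferase, compared with the range in untreated mice.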

Plasmodium yoelii = assay: Antiplasmodial activity against Plasmodium yoelii 17XNL sporozoites infected in BALB/c mouse assessed as pre-patent time period of parasitaemia at 100 mg/kg, po measured at day 4 by […]; type: functional
Summary of the method: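 BALB/c mice (6-8 weeks, 20-23 g), n=4 per hybrid group and n=5 per control. Dosed orally at 100 mg/kg (100 µL) on days -1, 0, +1 and +2. Vehicle was DMSO 100%; primaquine diphosphate given at 30 mg/kg daily. On day 0, 5 x 10^3 cryopreserved P. yoelii 17XNL sporozoites injected i.v. Parasitaemia read by Giemsa smear and SYBR Green flow cytometry. Groups compared by Kruskal-Wallis test.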

[2] = Selectivity index, ratio of CC50 for human HepG2 cells expressing CD81 to IC50 for GFP-expressing Plasmodium yoelii sporozoites; type: toxicity; details: read-out: Ratio CC50/IC50
Summary of the method: (§1)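 Selectivity index = CC50 (matching cell) / IC50 (matching parasite). Cell–parasite pairs: HepG2-CD81 with P. yoelii, HepG2 with P. berghei, human hepatocytes with P. falciparum.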

[3] = Selectivity index, ratio of CC50 for human HepG2 cells to IC50 for GFP-expressing Plasmodium berghei sporozoites; type: toxicity; details: read-out: Ratio CC50/IC50; summary of the method: as §1
Mus musculus [4] = assay: Acute toxicity in BALB/c mouse assessed as necrosis of kidney at 500 mg/kg, po administered as single dose measured at day 14 by haematoxylin and eosin staining based microscopic analysis; type: organism-based; details: in vivo
Summary of the method: (§2)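 Female BALB/c mice, groups of three, single oral dose; vehicle DMSO 100% for controls. Mice euthanised with CO2 on day 14, or earlier if suffering. Gross necropsy performed. Spleen, liver and kidney fixed in formaldehyde 37%, stained with haematoxylin and eosin and examined by light microscopy.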

[5] = Genotoxicity in Salmonella typhimurium TA1535 harboring pSK1002 assessed as umu gene induction at 0.001 to 0.063 mg/ml after 4 hrs in absence of Sprague-Dawley rat liver S9 fraction by beta-galactosidase reporter gene assay relative to control; type: toxicity, organism-based; details: salmonella enterica subsp. enterica serovar typhimurium; read-out: FC
Summary of the method: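 SOS/umu test, 4 h at 37°C, with S9 mix or PBS. Positive controls 4-NQO (2.5 µg/mL final, no S9) and 2-AA (0.0125 mg/mL final, with S9). Aliquots incubated with ONPG 0.9 mg/mL in B-buffer for 30 min at 28°C, then stopped with 1 M Na2CO3. Activity calculated as A420/A600. Induction factor is the ratio to the DMSO control; genotoxic if ≥2 at ≥80% survival.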

Mus musculus [6] = assay: Acute toxicity in BALB/c mouse assessed as effect on feeding habbit at 300 mg/kg, po administered as single dose measured every day for 14 days; type: organism-based; details: in vivo, 336 h
Summary of the method: (§3)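 Female BALB/c mice, 6-8 weeks old, 20-23 g, in groups of three. Single oral dose of 300 or 500 mg/kg; vehicle DMSO 100% given to controls. Mice watched for signs of toxicity for 4 h after dosing. Physical appearance, injury, pain and illness recorded daily for 14 days. Euthanasia in a CO2 chamber on day 14 or earlier if suffering.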

Mus musculus [7] = assay: Acute toxicity in BALB/c mouse assessed as necrosis of liver at 500 mg/kg, po administered as single dose measured at day 14 by haematoxylin and eosin staining based microscopic analysis; type: organism-based; details: in vivo; summary of the method: as §2
Mus musculus [8] = assay: Acute toxicity in BALB/c mouse assessed as behavioral changes at 300 mg/kg, po administered as single dose measured every day for 14 days; type: organism-based; details: in vivo, 336 h; summary of the method: as §3
Plasmodium berghei [9] = assay: Antiplasmodial activity against GFP-harboring Plasmodium berghei sporozoites infected in human HepG2 cells assessed as reduction in parasite growth treated every 24 hrs by DAPI staining-based fluorescence microscopic analysis; type: functional, organism-based; details: HepG2, 24 h
Summary of the method: (§4)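 Collagen-coated wells seeded with HepG2 (P. berghei), HepG2-CD81 (P. yoelii) or primary human hepatocytes (P. falciparum). Sporozoites added: 5×10^3 to 1×10^4 per well to the cell lines, 2.5×10^4 per well to hepatocytes. Compounds given at infection: top 10 µg/mL plus seven serial dilutions, renewed at 3 h and then every 24 h. Cultures grown 40 h (cell lines) or 8 days (hepatocytes) at 37°C. Methanol-fixed, HSP70 immunolabelled, DAPI counterstained. IC50 from logistic regression; triplicate.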

Plasmodium falciparum [10] = assay: Antiplasmodial activity against chloroquine-sensitive Plasmodium falciparum 3D7 infected in human red blood cells assessed as reduction in parasite growth after 48 hrs by Hoechst 33342 staining based flow cytometric analysis; type: functional, organism-based; details: 3D7, 48 h
Summary of the method: (§5)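 Ring-stage cultures (>80% rings) at 1% parasitaemia in A+ human erythrocytes, 2% haematocrit. Medium RPMI 1640 with 10% A+ serum, 37°C, 5% CO2/5% O2. Compounds in DMSO at 1.56–100 µg/mL final, DMSO ≤1%. After 48 h, cells stained with Hoechst 33342 and 1×10^4 counted by flow cytometry. IC50 from logistic dose-response regression; three independent experiments in triplicate.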

Plasmodium falciparum [11] = assay: Antiplasmodial activity against GFP-harboring Plasmodium falciparum sporozoites infected in human primary hepatocytes assessed as reduction in parasite growth treated every 24 hrs by DAPI staining-based fluorescence microscopic analysis; type: functional, organism-based; summary of the method: as §4
Plasmodium berghei [12] = assay: Antiplasmodial activity against GFP-expressing gametocytes of Plasmodium berghei sporozoites in Anopheles stephensi mosquitoes feeded on blood from infected Swiss mouse assessed as reduction in number of oocysts in mosquito midgut at 100 mg/kg, ip pretreated for 1.5 hrs followed by blood feeding of mosquito and measured at 8 days post mosquitoes infection by fluorescence microscopic method relative to control; type: functional; parameters: scale not given: the % may be the effect or the level left
Summary of the method: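 Swiss mice (female, 6 weeks) infected i.p. with PbGFP-infected red cells (200 µL, 3000 parasites/µL). Gametocytes monitored 4 days by Giemsa smear and exflagellation. Hybrid given i.p. at 100 mg/kg in DMSO 1.5 h before A. stephensi fed 1 h on mice with 1% gametocytes. Controls were untreated and DMSO-treated mice. Thirty mosquitoes per group dissected after 8 days. Midgut oocysts counted by fluorescence microscopy against control mosquitoes taken as 100%.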

[13] = Genotoxicity in Salmonella typhimurium TA1535 harboring pSK1002 assessed as bacterial survival at 0.001 to 0.063 mg/ml after 4 hrs in absence of Sprague-Dawley rat liver S9 fraction by SOS/umu assay relative to control; type: toxicity, organism-based; details: salmonella enterica subsp. enterica serovar typhimurium; read-out: Survival
Summary of the method: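 Log-phase S. typhimurium TA1535/pSK1002 (OD600 0.15–0.4) exposed for 4 h at 37°C with shaking, with 10% rat S9 mix or PBS. Eleven twofold dilutions tested from 1 mg/mL final; DMSO as solvent control. A600 read. Survival expressed as % of negative-control A600.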

Plasmodium falciparum [14] = assay: Antiplasmodial activity against the multidrug-resistant Plasmodium falciparum […] infected in human red blood cells assessed as reduction in parasite growth after 48 hrs by Hoechst 33342 staining based flow cytometric analysis; type: functional, organism-based; summary of the method: as §5

COc1cc(NC(C)CCCNC(=O)c2c(C)[n+]([O-])c3ccccc3[n+]2[O-])c2ncccc2c1 (stereo not given)
Activity (Mus musculus [1]): 82 U/L | Time (Plasmodium yoelii): 24 h | selectivity ratio [2]: 153 | selectivity ratio [3]: 7.59 | Activity (Mus musculus [4]): Non-Toxic | fold induction at 4 h [5]: < 2 | Activity (Mus musculus [6]): Non-Toxic | Activity (Mus musculus [7]): Non-Toxic | Activity (Mus musculus [8]): Non-Toxic | IC50 (Plasmodium berghei [9]): 5.19 µM | IC50 (Plasmodium falciparum [10]): 67.2 µM | IC50 (Plasmodium falciparum [11]): 5.38 µM | Activity (Plasmodium berghei [12]): 92% | viability at 4 h [13]: > 80% | IC50 (Plasmodium falciparum [14]): 68.2 µM
